Measurements from PubChem BioAssay.
Active and inactive are the calls of the source.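 How the source made its calls, unless noted: active means GFP response above 150% of the DMSO level; inconclusive means fewer than 70 events counted for a yeast strain; inactive means the rest.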

Tests used:
[1] = hit retest on RPL19A-GFP reporter strain – cell-based, S. cerevisiae, flow cytometry, cherry picks, mother/daughter gates, confirmation (AID 2270;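 active means GFP response below 50% of the DMSO control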); details: 3 h, at 10 µM, stronger effect = lower value, 100 = same GFP as DMSO wells
[2] = yeast TOR pathway reporter LAP4-GFP change – cell-based, cherry picks, flow cytometry, mother/daughter gates, confirmation (AID 2271;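 active means GFP response above 150% of the DMSO control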;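 further: ratio of sample to DMSO plate mean so 100% equals DMSO level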); details: S. cerevisiae LAP4-GFP strain, 3 h, at 10 µM, stronger effect = higher value, 100 means same as DMSO control
How it was run: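 Measured by: GFP by flow cytometry. Test system: GFP-fusion yeast strain. Input: yeast cells seeded at OD600 of 0.2. Timing: 30 °C, 3 h compound incubation, rotating. Buffer or medium: synthetic complete medium for yeast. Benchmarks: DMSO-only negative wells, rapamycin 400 ng/mL positive wells. Compound: 10 µM single dose.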

[3] = TOR pathway reporter MEP2-GFP, retest of hits – S. cerevisiae, flow cytometry GFP, cherry picks, confirmation (AID 2272;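 active means GFP response above 150% of the DMSO control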;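 further: ratio of well signal to plate DMSO mean so 100% equals DMSO level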); details: S. cerevisiae MEP2-GFP strain, 3 h, at 10 µM, stronger effect = higher value
[4] = yeast AGP1-GFP fluorescence change, single-dose – cell-based, flow cytometry, S. cerevisiae, cherry picks, confirmation (AID 2273);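 further: median GFP channel fluorescence over the whole cell population gate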; details: S. cerevisiae AGP1-GFP strain, 3 h, at 10 µM
[5] = TOR pathway CIT2 reporter hit retest – S. cerevisiae, GFP fusion, cherry picks, mother/daughter gates, confirmation (AID 2274); details: S. cerevisiae CIT2-GFP strain, flow cytometry, 3 h, at 10 µM, stronger effect = higher value
[6] = measured here: daughter cell gate
[7] = measured here: mother cell gate
[8] = measured here: daughter cell gate response
[9] = measured here: mother cell gate response

Compound | GFP response vs DMSO [1] | GFP response vs DMSO [1, 6] | GFP response vs DMSO [1, 7] | GFP response relative to DMSO [2] | GFP response relative to DMSO [2, 8] | GFP response relative to DMSO [2, 9] | GFP response vs DMSO [3] | GFP response, % of DMSO [4] | GFP response, % of DMSO [5] | GFP response, % of DMSO [5, 6] | GFP response, % of DMSO [5, 7]
COc1ccccc1C(=O)N1CCN(c2cccc(Cl)c2)CC1 | 97.2% (inactive) | 98.9% | 95.8% | 102% (inactive) | 102% | 99.3% | 100% (inactive) | 95.6% (inactive) | 96.9% (inactive) | 99.1% | 95%
COc1cccc(C2CC(c3c(-c4ccccc4)c4cc(Cl)ccc4[nH]c3=O)=NN2S(C)(=O)=O)c1OC (stereo not drawn) | 94.3% (inactive) | 96.5% | 95% | 100% (inactive) | 101% | 99.5% | 99.5% (inactive) | 102% (inactive) | 101% (inactive) | 102% | 98%
Cc1cccc(/C(N)=N/OC(=O)C23CC4CC(CC(C4)C2)C3)c1 | 102% (inactive) | 101% | 101% | 113% (inactive) | 108% | 119% | 108% (inactive) | 85% (inactive) | 123% (inactive) | 111% | 127%
CC1(C)CC(=O)C2=C(C1)OC1=C(C(=O)CC(C)(C)C1)C2c1ccc(O)cc1O | 104% (inactive) | 105% | 99.8% | 143% (inactive) | 139% | 143% | 97.8% (inactive) | 96.3% (inactive) | 95.2% (inactive) | 103% | 89.1%
Cc1cc(OCC(=O)Nc2ccc(S(=O)(=O)N3CCN(C)CC3)cc2)ccc1Br | 98% (inactive) | 98.7% | 97.3% | 97.7% (inactive) | 99% | 97.4% | 101% (inactive) | 106% (inactive) | 101% (inactive) | 101% | 103%
COc1ccc(C2CC(c3ccccc3)=NN2S(=O)(=O)c2ccccc2)c(OC)c1 (stereo not drawn) | 99.2% (inactive) | 99.8% | 99.1% | 99.5% (inactive) | 102% | 99.4% | 99% (inactive) | 103% (inactive) | 106% (inactive) | 108% | 104%
C/C(=N\NC(=O)c1cccc(Cl)c1)c1cccc(NC(=O)C(C)C)c1 | 96.2% (inactive) | 98.1% | 95.6% | 92.9% (inactive) | 94.4% | 92.3% | 103% (inactive) | 99.8% (inactive) | 100% (inactive) | 99.3% | 103%
O=C(/C=C/c1c(F)cccc1Cl)c1ccc(F)cc1 | 104% (inactive) | 104% | 101% | 118% (inactive) | 120% | 120% | 157% (inactive) | 104% (inactive) | 126% (inactive) | 129% | 120%
O=C1C(Cl)=C(Nc2ccc(F)cc2)C(=O)N1CCc1ccccc1 | 100% (inactive) | 99.3% | 101% | 95.7% (inactive) | 95.9% | 96.2% | 101% (inactive) | 104% (inactive) | 100% (inactive) | 101% | 99.3%
COc1ccc(-c2nc3cc(C)ccn3c2NCC2CCCO2)cc1OC (stereo not drawn) | 94.8% (inactive) | 96.4% | 93.4% | 97% (inactive) | 94.2% | 96.2% | 99% (inactive) | 104% (inactive) | 100% (inactive) | 101% | 99.3%
CC(=O)Oc1oc(-c2ccccc2)nc1C=Nc1ccccc1 | 102% (inactive) | 101% | 98.6% | 126% (inactive) | 119% | 130% | 97.2% (inactive) | 95.2% (inactive) | 90.3% (inactive) | 92.3% | 89.3%
COc1cc(/C=C/C(=O)c2c(O)ccc3c(C)cc(=O)oc23)ccc1O | 95% (inactive) | 94.4% | 95.8% | 124% (inactive) | 120% | 130% | 98.3% (inactive) | 92.5% (inactive) | 96.9% (inactive) | 101% | 93.8%
CCCCNC(=O)c1ccc2c(SCC(=O)O)c3c(nc2c1)CCCC3 | 98.7% (inactive) | 96.7% | 99% | 101% (inactive) | 104% | 97.5% | 99.5% (inactive) | 98% (inactive) | 97.8% (inactive) | 98.3% | 98%
Cc1ccc(S(=O)(=O)CC#CCOC(=O)c2ccc([N+](=O)[O-])cc2)cc1 | 105% (inactive) | 107% | 103% | 140% (inactive) | 132% | 148% | 105% (inactive) | 111% (inactive) | 97.2% (inactive) | 100% | 90.8%
O=C1c2ccsc2SCCN1Cc1cccc(Cl)c1 | 95.4% (inactive) | 92.6% | 95.8% | 108% (inactive) | 104% | 110% | 98.3% (inactive) | 98.7% (inactive) | 99.7% (inactive) | 99.1% | 101%
CC1=CC(=O)C(C(C)C)=C/C1=N/OS(=O)(=O)c1ccccc1 | 78.6% (inactive) | 51.6% | 71.3% | 271% (active) | 175% | 270% | 127% (inactive) | 118% (inactive) | 99.7% (inactive) | 111% | 83.8%
COc1cc(-c2noc(-c3cccc(Cl)c3)n2)cc(OC)c1OC | 96.2% (inactive) | 97% | 95.8% | 90.6% (inactive) | 88.2% | 91.3% | 103% (inactive) | 99.5% (inactive) | 101% (inactive) | 101% | 103%

Compound | GFP response vs DMSO [1] | GFP response vs DMSO [1, 6] | GFP response vs DMSO [1, 7] | GFP response relative to DMSO [2] | GFP response relative to DMSO [2, 8] | GFP response relative to DMSO [2, 9] | GFP response vs DMSO [3] | GFP response, % of DMSO [4] | GFP response, % of DMSO [5] | GFP response, % of DMSO [5, 6] | GFP response, % of DMSO [5, 7]
O=C(O)c1ccccc1SC1CC(=O)N(c2ccc3c(c2)OCO3)C1=O (stereo not drawn) | 97.6% (inactive) | 102% | 93.8% | 106% (inactive) | 102% | 108% | 103% (inactive) | 102% (inactive) | 95.8% (inactive) | 99.3% | 94.9%
Nc1cccnc1S(=O)(=O)c1ccccc1 | 98.8% (inactive) | 97.8% | 100% | 93.8% (inactive) | 94.1% | 95.2% | 100% (inactive) | 98.5% (inactive) | 99.1% (inactive) | 99.7% | 97.7%
CC1CN(c2nc3ccccn3c(=O)c2/C=C(\C#N)C(N)=O)CC(C)O1 (stereo not drawn) | 97.8% (inactive) | 97.3% | 95.8% | 96.5% (inactive) | 99% | 95.4% | 106% (inactive) | 99.5% (inactive) | 101% (inactive) | 99.3% | 103%
S=c1[nH]nc(NCCCN2CCOCC2)s1 | 96% (inactive) | 97.1% | 95.1% | 101% (inactive) | 101% | 102% | 103% (inactive) | 106% (inactive) | 102% (inactive) | 100% | 103%
CCNC(=O)/C(C#N)=C/c1c(N(Cc2ccccc2)Cc2ccccc2)nc2ccccn2c1=O | 101% (inactive) | 101% | 102% | 102% (inactive) | 101% | 103% | 110% (inactive) | 99.3% (inactive) | 105% (inactive) | 108% | 104%
CSc1ccc(/C=C/C(=O)c2ccc(NC(=O)C(C)C)cc2)cc1 | 98.8% (inactive) | 97.5% | 99.1% | 107% (inactive) | 103% | 111% | 100% (inactive) | 93.5% (inactive) | 92.6% (inactive) | 93.2% | 90.2%
O=C(CC1SC(=Nc2ccccc2F)N(CCN2CCOCC2)C1=O)Nc1ccc(F)cc1F (stereo not drawn) | 96.8% (inactive) | 97.4% | 96.6% | 95.4% (inactive) | 96% | 94% | 102% (inactive) | 97.8% (inactive) | 98.3% (inactive) | 99.1% | 98.5%
O=C(O)c1cccc(S(=O)(=O)N2Cc3ccccc3C2)c1 | 96.9% (inactive) | 97.3% | 95.9% | 106% (inactive) | 101% | 108% | 101% (inactive) | 104% (inactive) | 100% (inactive) | 99.3% | 100%
Cc1nn2c(N3CCOCC3)c3c(nc2c1-c1ccccc1)CCCC3 | 103% (inactive) | 102% | 102% | 101% (inactive) | 96% | 102% | 103% (inactive) | 103% (inactive) | 103% (inactive) | 101% | 102%
O=C(Oc1oc(-c2ccco2)nc1C=Nc1ccccc1)c1ccoc1 | 99.6% (inactive) | 99.8% | 96.9% | 198% (active) | 172% | 198% | 108% (inactive) | 98.2% (inactive) | 98.6% (inactive) | 103% | 91.5%
O=C1C(Cl)=C(N2CCN(Cc3ccccc3)CC2)C(=O)N1c1ccccc1 | 98.6% (inactive) | 98.4% | 98.5% | 96.2% (inactive) | 95.6% | 96.2% | 100% (inactive) | 97.8% (inactive) | 99.1% (inactive) | 98.1% | 96.6%
Cc1cc(N)ccc1NC(=O)c1ccccc1 | 101% (inactive) | 99.6% | 102% | 98.2% (inactive) | 99.1% | 98.4% | 105% (inactive) | 103% (inactive) | 100% (inactive) | 101% | 101%
COc1cc(NC(=O)C(C)C)ccc1NC(=O)c1cc2ccccc2o1 | 102% (inactive) | 99.8% | 103% | 92.6% (inactive) | 92.5% | 94.2% | 102% (inactive) | 97.8% (inactive) | 103% (inactive) | 101% | 104%
CCOC(=O)Cc1csc(NC(=O)c2sc3nc4ccc(C)cc4cc3c2N)n1 | 98.8% (inactive) | 98.1% | 100% | 91.4% (inactive) | 91% | 95.2% | 102% (inactive) | 96.7% (inactive) | 92.6% (inactive) | 94.8% | 92.3%
O=C(/C(=C/O)N=Nc1ccc(Cl)cc1)c1ccncc1 | 101% (inactive) | 99.3% | 98.8% | 111% (inactive) | 101% | 115% | 132% (inactive) | 101% (inactive) | 90.3% (inactive) | 88.7% | 88.2%
O=[N+]([O-])c1cc(CN2CCN(c3cccc(C(F)(F)F)c3)CC2)c2cccnc2c1O | 112% (inactive) | 96.4% | 104% | 234% (active) | 229% | 216% | 145% (inactive) | 116% (inactive) | 138% (inactive) | 117% | 131%
